In test [1] the target is T1, 5-hydroxytryptamine receptor 2A (Rattus norvegicus, UniProt P14842). Description: Displacement of [125I]DOI from 5HT2A receptor in rat cerebral cortex. Format: tissue-based. A digest of the protocol:
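Competition binding against the agonist radioligand [125I]DOI at rat brain (cerebral cortex) 5-HT2A receptors. Values are means of at least three experiments.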
In general terms: Loss of bound radioactivity is the signal in a displacement assay; it reports binding, not function.

The target of test [2] is T1, 5-hydroxytryptamine receptor 2A. Description: (§1) Agonist activity at 5HT2A receptor in rat A7r5 cells assessed as intracellular calcium mobilization relative to 5HT. In kind it is functional, cell-based. A digest of the protocol: (§2)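 Native 5-HT2 receptors in rat vascular smooth muscle A7r5 cells; receptor-mediated intracellular Ca2+ mobilization read on FLIPR. Emax expressed relative to the 5-HT response. Values are means of at least three experiments.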
In general terms: Calcium assays in cells follow changes in intracellular calcium, usually with a dye or a luminescent sensor.

Test [3] concerns the target 5-hydroxytryptamine receptor 2A (Rattus norvegicus) (UniProt P14842). The description is as §1. Format: functional, cell-based. The essentials:
as §2

Test [4] concerns the target 5-hydroxytryptamine receptor 2B (Rattus norvegicus, UniProt P30994). Description: Agonist activity at 5HT2B receptor in rat stomach fundus assessed as […] relative to 5HT. In kind it is functional. A digest of the protocol: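 Functional 5-HT2B response measured in isolated rat stomach fundus tissue, run by a contract lab. Emax given relative to 5-HT. Means of at least three experiments.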

For test [5], the target named is T2, 5-hydroxytryptamine receptor 2C (Rattus norvegicus, UniProt P08909).
T2 sequence (P08909 whole entry): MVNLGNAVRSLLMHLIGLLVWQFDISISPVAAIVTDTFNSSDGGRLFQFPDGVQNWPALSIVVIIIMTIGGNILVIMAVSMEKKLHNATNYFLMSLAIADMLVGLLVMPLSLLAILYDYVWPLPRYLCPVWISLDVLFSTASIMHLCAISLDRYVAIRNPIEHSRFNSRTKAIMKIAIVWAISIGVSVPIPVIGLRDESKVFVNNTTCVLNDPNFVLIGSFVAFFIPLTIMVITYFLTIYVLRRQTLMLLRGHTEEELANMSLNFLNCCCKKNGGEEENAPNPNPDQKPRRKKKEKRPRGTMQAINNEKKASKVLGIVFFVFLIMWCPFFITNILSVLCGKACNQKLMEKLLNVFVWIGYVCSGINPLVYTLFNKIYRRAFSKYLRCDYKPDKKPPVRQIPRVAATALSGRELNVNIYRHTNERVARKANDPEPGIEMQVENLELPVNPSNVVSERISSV
Description: Agonist activity at 5HT2C receptor expressed in […] cells assessed as intracellular calcium mobilization relative to 5HT.

For test [6], the target named is T3, 5-hydroxytryptamine receptor 2C (Rattus norvegicus) (UniProt P08909).
T3 sequence (whole entry): T2 sequence (P08909 whole entry)
Description: Agonist activity at 5HT2C receptor expressed in […] cells assessed as intracellular calcium mobilization. In kind it is functional, cell-based. The essentials: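 SR3T3 cells expressing recombinant rat 5-HT2C receptor; intracellular Ca2+ mobilization measured on FLIPR, as for the A7r5 assay. Emax taken relative to 5-HT. Values are means of at least three experiments.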

Test [7] addresses 5-hydroxytryptamine receptor 2A (Rattus norvegicus) (UniProt P14842). Description: Agonist activity at 5HT2A receptor in rat A7r5 cells assessed as intracellular calcium mobilization. In kind it is functional, cell-based. The essentials: as §2
The test system of test [8] is Cynomolgus monkey. Description: Reduction of intra ocular pressure in cynomolgus monkey at 300 ug. In kind it is functional, organism-based, Macaca fascicularis, Eye. Also noted: Activity: scale not given: the % may be the effect or the level left.

Here are results for 17 compounds from ChEMBL document CHEMBL1147985, “Novel benzodifuran analogs as potent 5-HT2A receptor agonists with ocular hypotensive activity” (Bioorg Med Chem Lett, 2007).

5-hydroxytryptamine receptor 2B, sequence (P30994 whole entry): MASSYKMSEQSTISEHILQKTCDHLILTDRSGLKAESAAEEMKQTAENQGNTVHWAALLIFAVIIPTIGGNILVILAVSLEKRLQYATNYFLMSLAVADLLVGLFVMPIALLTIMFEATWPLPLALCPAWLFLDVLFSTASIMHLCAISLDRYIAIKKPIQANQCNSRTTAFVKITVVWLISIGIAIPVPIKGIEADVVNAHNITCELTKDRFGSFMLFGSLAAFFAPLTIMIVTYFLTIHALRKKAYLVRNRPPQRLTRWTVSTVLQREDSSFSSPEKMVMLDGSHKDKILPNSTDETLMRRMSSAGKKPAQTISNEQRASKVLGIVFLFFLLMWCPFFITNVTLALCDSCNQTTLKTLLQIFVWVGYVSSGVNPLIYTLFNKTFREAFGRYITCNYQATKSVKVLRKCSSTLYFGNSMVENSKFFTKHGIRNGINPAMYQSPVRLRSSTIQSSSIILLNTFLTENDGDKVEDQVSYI
T1 sequence (P14842 whole entry): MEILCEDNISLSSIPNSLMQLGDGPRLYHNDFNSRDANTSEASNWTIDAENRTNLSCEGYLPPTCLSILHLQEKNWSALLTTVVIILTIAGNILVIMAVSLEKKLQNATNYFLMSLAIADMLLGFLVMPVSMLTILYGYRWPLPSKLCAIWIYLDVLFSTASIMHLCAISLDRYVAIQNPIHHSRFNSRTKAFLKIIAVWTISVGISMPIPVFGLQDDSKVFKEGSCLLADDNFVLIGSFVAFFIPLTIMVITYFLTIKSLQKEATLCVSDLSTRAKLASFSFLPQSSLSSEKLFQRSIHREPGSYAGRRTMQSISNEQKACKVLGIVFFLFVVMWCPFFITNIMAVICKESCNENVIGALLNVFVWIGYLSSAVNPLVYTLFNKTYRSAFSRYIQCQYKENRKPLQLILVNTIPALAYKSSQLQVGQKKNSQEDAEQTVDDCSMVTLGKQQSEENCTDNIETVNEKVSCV
5-hydroxytryptamine receptor 2A (Rattus norvegicus), sequence (P14842 whole entry): as above

Usually IC50 stands for the concentration at which inhibition is half-maximal. Usually EC50 stands for the concentration that produces a half-maximal response. For orientation: Emax means the maximal effect, on the per cent scale that the assay sets. `C[C@@H](N)[C@@H](O)c1c2c(c(Br)c3c1OCC3)OCC2` (racemic): the half-maximal inhibitory concentration (IC50) in test [1] is 2.6 nM. In test [2], the 50% effective concentration (EC50) amounted to 87.8 nM. The maximal response (Emax) in test [3] was found to be 56%.

`COC(=O)CCc1c2c(c(C[C@@H](C)N)c3c1OCC3)OCC2`: the 50% inhibitory concentration (IC50) in test [1] came to 0.86 nM. Besides, the EC50 in test [2] was 26 nM. Besides, in test [3], the maximal effect (Emax) turned out to be 40%.

With `COCCOCc1c2c(c(C[C@@H](C)N)c3c1OCC3)OCC2`, the concentration for a half-maximal effect (EC50) in test [4] turned out to be 5.8 nM; in test [5], 8.6 nM; in test [2], 71 nM. Besides, in test [1], the concentration for half-maximal inhibition (IC50) is 0.88 nM. Moreover, the maximum response (Emax) in test [6] came to 93%; in test [7], 50%.

In test [1], `CC(N)Cc1c2c(c(Br)c3c1OCC3)OCC2` (stereo not given) displayed an IC50 of 0.3 nM. In addition, the concentration for a half-maximal effect (EC50) in test [2] was determined as 13 nM. Further, the maximal effect (Emax) in test [3] is 47%.

`C[C@@H](N)Cc1c2c(c(CO)c3c1OCC3)OCC2` displayed an IC50 in test [1] of 1 nM. The concentration for a half-maximal effect (EC50) in test [2] was determined as 175 nM. Also, in test [3], the Emax stood at 43%.

In test [1], `C[C@@H](N)Cc1c2ccoc2c(CO)c2ccoc12` came in with a concentration for half-maximal inhibition (IC50) of 0.31 nM. For the same compound, in test [2], the EC50 turned out to be 33 nM. In test [3], the Emax was 38%.

On to `COCc1c2ccoc2c(C[C@@H](C)N)c2ccoc12`, for which, in test [1], the IC50 turned out to be 0.11 nM. For the same compound, the EC50 in test [2] was 3.6 nM. The Emax in test [3] was found to be 72%.

In test [1], `Cc1noc(CCc2c3c(c(C[C@@H](C)N)c4c2OCC4)OCC3)n1` registered a half-maximal inhibitory concentration (IC50) of 1 nM. In test [2], the EC50 was greater than 10000 nM. Further, the Emax in test [3] came to 7%.

In turn, `C[C@@H](N)Cc1c2c(c(CC(=O)O)c3c1OCC3)OCC2` returned an IC50 in test [1] of 104 nM. The EC50 in test [2] worked out at 4970 nM. The Emax in test [3] turned out to be 45%.

As for `Cc1noc(Cc2c3ccoc3c(C[C@@H](C)N)c3ccoc23)n1`, the EC50 in test [4] was determined as 23 nM; in test [5] it was 82 nM; in test [2] it was 16.9 nM. The same compound came in with an IC50 in test [1] of 0.38 nM. Also, the Emax in test [6] was 95%; in test [7], 60%. In addition, the Activity in test [8] was found to be 27%.

As to `COC(=O)c1c2c(c(C[C@@H](C)N)c3c1OCC3)OCC2`, in test [1], the half-maximal inhibitory concentration (IC50) is 14 nM. Besides, the EC50 in test [2] turned out to be 880 nM. Also, the Emax in test [3] stood at 48%.

In test [1], `C[C@@H](N)Cc1c2c(c(CCC(=O)O)c3c1OCC3)OCC2` displayed an IC50 of 4700 nM. Also, in test [2], the concentration giving a half-maximal response (EC50) was greater than 1000 nM. The maximal response (Emax) in test [3] amounted to 15%.

With `Cc1noc(Cc2c3c(c(C[C@@H](C)N)c4c2OCC4)OCC3)n1`, the figures for the concentration giving a half-maximal response (EC50) in test [4], in test [5] and in test [2] were 130 nM, 689 nM and 49.2 nM, respectively. This compound also gave an IC50 in test [1] of 1.6 nM. Moreover, the values for the Emax in test [6] and in test [7] were 69% and 33%, respectively.

`COCc1c2c(c(C[C@@H](C)N)c3c1OCC3)OCC2`: the IC50 in test [1] turned out to be 0.28 nM. Moreover, the 50% effective concentration (EC50) in test [5] is 12.6 nM; in test [2] it was 12 nM. Further, the Emax turned out to be 99% in test [6] and 54% in test [7]. The compound further had an Activity in test [8] of 36.8%.

`COc1cc(C[C@@H](C)N)c(OC)cc1I`: the IC50 in test [1] is 0.46 nM. In addition, the EC50 in test [2] is 17.8 nM; in test [8] (Macaca fascicularis, Eye), 2.72 nM. The Emax in test [3] and in test [7] was 33% in each case.

For `C[C@@H](N)[C@H](O)c1c2c(c(Br)c3c1OCC3)OCC2`, the half-maximal effective concentration (EC50) in test [4] worked out at 6.2 nM; in test [5], 39 nM; in test [2], 32.7 nM. The compound further registered a half-inhibitory concentration (IC50) in test [1] of 0.7 nM. Moreover, the Emax in test [6] amounted to 100%; in test [7], 96%. The Activity in test [8] is 24%.

As for `Cc1noc(-c2c3c(c(C[C@@H](C)N)c4c2OCC4)OCC3)n1`, the IC50 in test [1] came to 910 nM. The 50% effective concentration (EC50) in test [2] amounted to 8190 nM. Besides, in test [3], the Emax came out at 27%.
